ChEMBL document CHEMBL1155506 (J Med Chem, 2010)
Blank lines part the entries; values can stand above or below the compound they belong to. Active and inactive are the calls of the source. The calls are words filed in the database; no cut-off is given here.

Key:
[1] = Total clearance in Sprague-Dawley rat at 2 mg/kg, iv after 24 hrs by HPLC/MS/MS analysis; type: ADME, organism-based; parameters: dose 2 mg/kg, route intravenous; details: in vivo
In short: (§1)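 Male rats fasted overnight before oral dosing; 10 mg/kg po and 2 mg/kg iv in 80% PEG400/20% phosphate buffered saline. Jugular vein blood was sampled at 0.25–21 h over 24 h, and heparin plasma was assayed by HPLC/MS/MS (MRM, positive electrospray, internal standard; LLOQ 1 ng/mL, ULOQ 2000 ng/mL). %F is taken relative to the 2 mg/kg iv dose. Mean of n = 3 animals.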

[2] = biological target: T1, 5-hydroxytryptamine receptor 2C (Homo sapiens, UniProt P28335); assay: Displacement of [125I]DOI from human recombinant 5HT2C receptor expressed in HEK293 cells by scintillation counting; type: cell-based
T1 sequence (P28335 whole entry): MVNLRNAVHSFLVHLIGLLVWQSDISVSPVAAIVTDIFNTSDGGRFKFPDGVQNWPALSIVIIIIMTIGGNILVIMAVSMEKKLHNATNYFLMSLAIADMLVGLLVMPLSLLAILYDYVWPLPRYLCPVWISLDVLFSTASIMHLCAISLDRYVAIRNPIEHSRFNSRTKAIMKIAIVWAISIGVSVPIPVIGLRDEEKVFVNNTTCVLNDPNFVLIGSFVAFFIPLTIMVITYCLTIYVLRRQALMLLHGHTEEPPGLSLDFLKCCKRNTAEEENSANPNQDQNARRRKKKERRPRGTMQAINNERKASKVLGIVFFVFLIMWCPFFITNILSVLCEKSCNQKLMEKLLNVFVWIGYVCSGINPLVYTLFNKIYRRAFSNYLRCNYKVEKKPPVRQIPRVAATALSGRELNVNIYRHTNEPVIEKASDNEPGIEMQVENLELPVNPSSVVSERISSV
In short: (§2)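 Crude plasma membranes from HEK293 cells stably expressing the human receptor (5–25 μg protein), in 20 mM HEPES pH 7.4 with 10 mM MgCl2. Incubated with 0.5 nM [125I]DOI and test compound (1 pM–10 μM) for 1 h at room temperature; nonspecific binding defined with 10 μM cold DOI. Filtered, washed with ice-cold Tris buffer and scintillation counted in triplicate.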

[3] = Ratio of drug level in brain to plasma in Sprague-Dawley rat at 30 mg/kg, po after 24 hrs; type: ADME, organism-based; parameters: dose 30 mg/kg, route oral; details: read-out: BPR
Canis familiaris [4] = assay: Ex vivo inhibition of serotonin-mediated amplification of collagen-stimulated platelet aggregation in Beagle dog at 10 mg/kg, po administered as single dose measured after 12 hrs; type: functional; details: Canis lupus familiaris
In short: (§3)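 Beagle dogs given a single oral dose of 10 mg/kg. Serotonin-mediated amplification of collagen-stimulated aggregation measured in whole blood ex vivo at 1, 6, 12 and 24 h post-dose.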

[5] = Bioavailability in Sprague-Dawley rat at 2 mg/kg, iv after 24 hrs by HPLC/MS/MS analysis; type: ADME, organism-based; details: in vivo; in short: as §1
[6] = AUC (0 to last) in Sprague-Dawley rat at 10 mg/kg, po after 24 hrs by HPLC/MS/MS analysis; type: ADME, organism-based; parameters: time 0 - last, dose 10 mg/kg, route oral; details: plasma; in short: as §1
[7] = AUC (0 to last) in monkey at 10 mg/kg, po after 24 hrs by HPLC/MS/MS analysis; type: ADME, organism-based, Macaca mulatta; parameters: time 0 - last, dose 10 mg/kg, route oral; details: rhesus monkey, plasma
In short: (§4)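 Oral dose 10 mg/kg; %F calculated relative to a 2 mg/kg iv dose. Values are the mean of n = 3 animals.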

Canis familiaris [8] = assay: Ex vivo inhibition of serotonin-mediated amplification of collagen-stimulated platelet aggregation in Beagle dog at 1 mg/kg, po for 10 days measured after 10 days; type: functional, organism-based; parameters: dose 1 mg/kg; details: Canis lupus familiaris
In short: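 Beagle dogs dosed orally with 1 mg/kg daily for 10 days. Serotonin-mediated amplification of collagen-stimulated aggregation then measured in whole blood ex vivo.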

[9] = Half life in Sprague-Dawley rat at 10 mg/kg, po by HPLC/MS/MS analysis; type: ADME, organism-based; parameters: dose 10 mg/kg, route oral; details: in vivo; in short: as §1
[10] = Bioavailability in monkey at 2 mg/kg, iv after 24 hrs by HPLC/MS/MS analysis; type: ADME, organism-based, Macaca mulatta; details: rhesus monkey, in vivo; in short: as §4
[11] = Antiplatelet activity in dog platelet rich plasma assessed as inhibition of ADP-induced aggregation treated 10 mins after ADP challenge measured after 3 mins by turbidimetry; type: functional; details: Canis lupus familiaris
[12] = biological target: 5-hydroxytryptamine receptor 2B (Homo sapiens, UniProt P41595); assay: Displacement of [125I]DOI from human recombinant 5HT2B receptor expressed in HEK293 cells by scintillation counting; type: cell-based
[13] = biological target: T2, 5-hydroxytryptamine receptor 2A (Homo sapiens, UniProt P28223); assay: Inverse agonist activity at human 5HT2A receptor expressed in HEK293 cells assessed as inhibition of inositol phosphate accumulation; type: functional, cell-based
[14] = Half life in dog at 10 mg/kg, po by HPLC/MS/MS analysis; type: ADME, organism-based, Canis lupus familiaris; parameters: dose 10 mg/kg, route oral; details: in vivo; in short: as §4
[15] = Total clearance in dog at 2 mg/kg, iv after 24 hrs by HPLC/MS/MS analysis; type: ADME, organism-based, Canis lupus familiaris; parameters: dose 2 mg/kg, route intravenous; details: in vivo; in short: as §4
[16] = biological target: T2, 5-hydroxytryptamine receptor 2A; assay: Displacement of [125I]DOI from human recombinant 5HT2A receptor expressed in HEK293 cells by scintillation counting; type: cell-based; in short: as §2
[17] = Total clearance in monkey at 2 mg/kg, iv after 24 hrs by HPLC/MS/MS analysis; type: ADME, organism-based, Macaca mulatta; parameters: dose 2 mg/kg, route intravenous; details: rhesus monkey, in vivo; in short: as §4
[18] = Bioavailability in dog at 2 mg/kg, iv after 24 hrs by HPLC/MS/MS analysis; type: ADME, organism-based, Canis lupus familiaris; details: in vivo; in short: as §4
hERG (KCNH2) [19] = biological target: T3, hERG (KCNH2) (Homo sapiens, UniProt Q12809); assay: Inhibition of human ERG at 3 uM by patch clamp assay
[20] = Cmax in monkey at 10 mg/kg, po after 24 hrs by HPLC/MS/MS assay; type: ADME, organism-based, Macaca mulatta; parameters: dose 10 mg/kg, route oral; details: rhesus monkey, in vivo; in short: as §4
[21] = Volume of distribution at steady state in monkey at 2 mg/kg, iv after 24 hrs by HPLC/MS/MS analysis; type: ADME, organism-based, Macaca mulatta; parameters: dose 2 mg/kg, route intravenous; details: rhesus monkey, in vivo, read-out: Vdss; in short: as §4
[22] = Volume of distribution at steady state in Sprague-Dawley rat at 2 mg/kg, iv after 24 hrs by HPLC/MS/MS analysis; type: ADME, organism-based; parameters: dose 2 mg/kg, route intravenous; details: in vivo, read-out: Vdss; in short: as §1
Canis familiaris [23] = assay: Ex vivo inhibition of serotonin-mediated amplification of collagen-stimulated platelet aggregation in Beagle dog at 10 mg/kg, po administered as single dose measured after 1 hr; type: functional, organism-based; parameters: dose 10 mg/kg; details: Canis lupus familiaris; in short: as §3
[24] = Cmax in dog at 10 mg/kg, po after 24 hrs by HPLC/MS/MS assay; type: ADME, organism-based, Canis lupus familiaris; parameters: dose 10 mg/kg, route oral; details: in vivo; in short: as §4
[25] = Cmax in Sprague-Dawley rat at 10 mg/kg, po after 24 hrs by HPLC/MS/MS assay; type: ADME, organism-based; parameters: dose 10 mg/kg, route oral; details: in vivo; in short: as §1
Canis familiaris [26] = assay: Antithrombotic activity in Beagle dog Folts model of recurrent coronary thrombosis model assessed as inhibition of thrombosis occurrence at 0.07 mg/kg, iv bolus dose followed by continuous fusion of 1.16 ug/kg/min, iv administered before onset of thrombosis; type: functional; details: Canis lupus familiaris
In short: (§5)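 Anesthetized dogs in the Folts model of recurrent coronary thrombosis. Given 0.07 mg/kg iv bolus followed by continuous iv infusion of 1.16 μg/kg/min, either before or after onset of recurrent thrombosis. Read-out is flow-time area, compared with saline controls.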

[27] = AUC (0 to last) in dog at 10 mg/kg, po after 24 hrs by HPLC/MS/MS analysis; type: ADME, organism-based, Canis lupus familiaris; parameters: time 0 - last, dose 10 mg/kg, route oral; details: plasma; in short: as §4
Canis familiaris [28] = assay: Ex vivo inhibition of serotonin-mediated amplification of collagen-stimulated platelet aggregation in Beagle dog at 10 mg/kg, po administered as single dose measured after 6 hrs; type: functional; details: Canis lupus familiaris; in short: as §3
[29] = biological target: Voltage-gated inwardly rectifying potassium channel KCNH2 (Homo sapiens, UniProt Q12809); assay: Inhibition of human ERG by patch clamp assay
[30] = Half life in monkey at 10 mg/kg, po by HPLC/MS/MS analysis; type: ADME, organism-based, Macaca mulatta; parameters: dose 10 mg/kg, route oral; details: rhesus monkey, in vivo; in short: as §4
Canis familiaris [31] = assay: Antithrombotic activity in Beagle dog Folts model of recurrent coronary thrombosis model assessed as inhibition of thrombosis occurrence at 0.07 mg/kg, iv bolus dose followed by continuous fusion of 1.16 ug/kg/min, iv administered after onset of thrombosis; type: functional; details: Canis lupus familiaris; in short: as §5
[32] = Antiplatelet activity in human platelet rich plasma assessed as inhibition of ADP-induced aggregation preincubated for 1 min before 5-HT and ADP challenge measured after 3 mins by turbidimetry
[33] = Volume of distribution at steady state in dog at 2 mg/kg, iv after 24 hrs by HPLC/MS/MS analysis; type: ADME, organism-based, Canis lupus familiaris; parameters: dose 2 mg/kg, route intravenous; details: in vivo, read-out: Vdss; in short: as §4
Canis familiaris [34] = assay: Ex vivo inhibition of serotonin-mediated amplification of collagen-stimulated platelet aggregation in Beagle dog at 10 mg/kg, po administered as single dose measured after 24 hrs; type: functional; details: Canis lupus familiaris; in short: as §3
hERG (KCNH2) [35] = biological target: T3, hERG (KCNH2); assay: Inhibition of human ERG at 1 uM by patch clamp assay

T3 sequence (Q12809 whole entry): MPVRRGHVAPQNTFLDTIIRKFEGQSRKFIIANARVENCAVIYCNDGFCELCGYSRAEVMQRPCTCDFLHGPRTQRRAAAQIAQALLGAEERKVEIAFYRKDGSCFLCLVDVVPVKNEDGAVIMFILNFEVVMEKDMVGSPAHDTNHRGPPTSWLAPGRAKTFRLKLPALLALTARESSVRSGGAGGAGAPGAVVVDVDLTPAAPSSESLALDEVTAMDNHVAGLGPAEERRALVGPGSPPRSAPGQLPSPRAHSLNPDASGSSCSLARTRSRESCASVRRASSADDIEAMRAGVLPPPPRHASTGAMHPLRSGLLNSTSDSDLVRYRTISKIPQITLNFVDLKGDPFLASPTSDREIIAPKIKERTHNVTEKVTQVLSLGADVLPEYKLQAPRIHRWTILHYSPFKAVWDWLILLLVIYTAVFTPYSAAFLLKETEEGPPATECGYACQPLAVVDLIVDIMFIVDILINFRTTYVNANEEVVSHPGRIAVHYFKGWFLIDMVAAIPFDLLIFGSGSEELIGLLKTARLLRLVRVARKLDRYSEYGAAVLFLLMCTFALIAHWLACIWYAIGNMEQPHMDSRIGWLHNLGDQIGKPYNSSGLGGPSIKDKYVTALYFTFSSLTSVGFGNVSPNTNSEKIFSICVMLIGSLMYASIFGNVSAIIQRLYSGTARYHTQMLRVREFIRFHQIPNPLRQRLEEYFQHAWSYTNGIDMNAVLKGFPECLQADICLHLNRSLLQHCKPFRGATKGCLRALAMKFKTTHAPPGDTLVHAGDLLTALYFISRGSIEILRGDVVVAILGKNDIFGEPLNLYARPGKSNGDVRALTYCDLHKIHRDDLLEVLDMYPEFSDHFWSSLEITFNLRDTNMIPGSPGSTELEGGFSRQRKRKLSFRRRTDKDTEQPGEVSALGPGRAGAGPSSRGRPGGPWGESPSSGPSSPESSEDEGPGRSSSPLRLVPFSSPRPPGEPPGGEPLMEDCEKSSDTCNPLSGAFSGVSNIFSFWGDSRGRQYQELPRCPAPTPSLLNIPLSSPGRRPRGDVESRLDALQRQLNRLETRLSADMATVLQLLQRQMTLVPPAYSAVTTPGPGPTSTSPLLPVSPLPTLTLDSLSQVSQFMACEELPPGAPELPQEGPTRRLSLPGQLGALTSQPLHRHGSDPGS
T2 sequence (P28223 whole entry): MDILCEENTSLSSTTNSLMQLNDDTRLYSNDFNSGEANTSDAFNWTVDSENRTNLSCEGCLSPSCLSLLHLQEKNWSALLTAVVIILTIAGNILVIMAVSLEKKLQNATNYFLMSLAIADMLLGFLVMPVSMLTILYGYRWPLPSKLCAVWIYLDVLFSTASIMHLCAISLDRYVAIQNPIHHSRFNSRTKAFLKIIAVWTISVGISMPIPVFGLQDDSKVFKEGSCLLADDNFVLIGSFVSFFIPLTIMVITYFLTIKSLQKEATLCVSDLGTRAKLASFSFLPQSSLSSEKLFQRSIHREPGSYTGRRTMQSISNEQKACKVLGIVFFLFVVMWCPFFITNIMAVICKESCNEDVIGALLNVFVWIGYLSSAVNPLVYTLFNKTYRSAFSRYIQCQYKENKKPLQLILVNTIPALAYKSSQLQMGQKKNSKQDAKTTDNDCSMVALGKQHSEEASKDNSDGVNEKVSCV
Chain of Voltage-gated inwardly rectifying potassium channel KCNH2 (Q12809 whole entry): as the sequence (Q12809 whole entry) above
Chain of 5-hydroxytryptamine receptor 2B (P41595 whole entry): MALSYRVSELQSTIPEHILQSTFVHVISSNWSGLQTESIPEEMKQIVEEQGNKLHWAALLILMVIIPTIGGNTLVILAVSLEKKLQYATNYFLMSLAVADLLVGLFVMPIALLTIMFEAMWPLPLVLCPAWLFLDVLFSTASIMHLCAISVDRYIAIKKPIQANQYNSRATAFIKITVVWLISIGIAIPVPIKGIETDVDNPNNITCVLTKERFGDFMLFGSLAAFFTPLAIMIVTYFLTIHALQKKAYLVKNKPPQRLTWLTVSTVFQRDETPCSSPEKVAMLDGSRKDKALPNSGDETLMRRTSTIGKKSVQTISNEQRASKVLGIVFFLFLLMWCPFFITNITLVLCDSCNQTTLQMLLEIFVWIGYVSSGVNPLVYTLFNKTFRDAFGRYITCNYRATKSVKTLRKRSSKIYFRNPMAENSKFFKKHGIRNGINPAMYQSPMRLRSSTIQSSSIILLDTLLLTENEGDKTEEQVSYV

SMILES: COc1cccc(C(=O)Nc2ccc(OCCN3CCOCC3)c(-c3ccnn3C)c2)c1 [TEMANOGREL]
clearance [1]: 367 mL/min/kg
Ki [2]: > 10000 nM
Kp at 24 h [3]: 0.05
inhibition in vivo at 10 mg/kg (Canis familiaris [4]): 57%
bioavailability [5]: 10%
AUC(0-t) at 24 h [6]: 43 ng·h/mL
AUC(0-t) at 24 h [7]: 1920 ng·h/mL
inhibition (Canis familiaris [8]): Active
half-life [9]: 1 h
bioavailability [10]: 16%
IC50 [11]: 23.1 nM
Ki [12]: > 10000 nM
IC50 [13]: 5.2 nM
half-life [14]: 0.9 h
clearance [15]: 20 mL/min/kg
Ki [16]: 4.9 nM
clearance [17]: 15 mL/min/kg
bioavailability [18]: 45%
inhibition at 3 µM (hERG (KCNH2) [19]): 32%
Cmax [20]: 1460 ng/mL
Vd [21]: 0.6 L/kg
Vd [22]: 29 L/kg
inhibition (Canis familiaris [23]): Active
Cmax [24]: 2280 ng/mL
Cmax [25]: 58 ng/mL
inhibition in vivo at 0.07 mg/kg (Canis familiaris [26]): 58%
AUC(0-t) at 24 h [27]: 3540 ng·h/mL
inhibition in vivo at 10 mg/kg (Canis familiaris [28]): 86%
IC50 [29]: 11000 nM
half-life [30]: 2.1 h
inhibition in vivo at 0.07 mg/kg (Canis familiaris [31]): 58%
IC50 [32]: 8.7 nM
Vd [33]: 1.3 L/kg
inhibition in vivo at 10 mg/kg (Canis familiaris [34]): 58%

SMILES: Cn1nccc1-c1cc(NC(=O)c2cccc(C(F)(F)F)c2)ccc1OCCN1CCNC(=O)C1
Ki [2]: > 10000 nM
Ki [16]: 287 nM

The next compounds have a lower Ki [2] than those just listed; values first:

Ki [2]: 5890 nM
Ki [16]: 5.1 nM
IC50 [32]: 57 nM
SMILES: COc1cccc(C(=O)Nc2ccc(OCCN3CCN(C(N)=O)CC3)c(-c3ccnn3C)c2)c1
inhibition at 3 µM (hERG (KCNH2) [19]): 17%

Ki [2]: 1140 nM
IC50 [13]: 23 nM
Ki [16]: 0.6 nM
IC50 [32]: 3.2 nM
SMILES: Cn1nccc1-c1cc(NC(=O)c2cccc(C(F)(F)F)c2)ccc1OCCN1CCCC1
inhibition at 1 µM (hERG (KCNH2) [35]): 80%

clearance [1]: 18.3 mL/min/kg
Ki [2]: 225 nM
bioavailability [5]: 43%
AUC(0-t) at 24 h [6]: 3830 ng·h/mL
half-life [9]: 2.8 h
Ki [16]: 1.9 nM
Vd [22]: 5.4 L/kg
Cmax [25]: 453 ng/mL
IC50 [32]: 2 nM
SMILES: Cn1nccc1-c1cc(NC(=O)c2ccc(C(F)(F)F)cc2)ccc1OCCN1CCCC1
inhibition at 1 µM (hERG (KCNH2) [35]): 66%
